Columns and labels:
[1] = target: Adenosine receptor A2a (Rattus norvegicus) (UniProt P30543); assay: Affinity for adenosine A2a receptor of rat striatal membrane using [3H]-CGS- 21680 at 10e-5 M
Outline: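 On rat striatal membranes with [3H]CGS 21680 as radioligand, the value is the percentage of radioligand still bound to the receptor in the presence of 10⁻⁵ M test ligand.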

Adenosine receptor A1 [2] = target: T1, Adenosine receptor A1 (Rattus norvegicus, UniProt P25099); assay: Affinity for adenosine A1 receptor was determined, in the absence of GTP in rat cortical membrane.; format: cell membranes
T1 sequence (P25099 whole entry): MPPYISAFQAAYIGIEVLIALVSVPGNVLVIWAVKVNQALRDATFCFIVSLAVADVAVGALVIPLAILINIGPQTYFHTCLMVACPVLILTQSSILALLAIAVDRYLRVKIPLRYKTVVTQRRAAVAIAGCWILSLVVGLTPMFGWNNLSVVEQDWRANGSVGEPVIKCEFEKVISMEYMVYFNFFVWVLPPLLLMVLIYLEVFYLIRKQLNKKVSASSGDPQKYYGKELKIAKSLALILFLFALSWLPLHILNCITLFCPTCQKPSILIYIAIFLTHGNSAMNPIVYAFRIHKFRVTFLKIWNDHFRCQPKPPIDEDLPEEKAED
Outline: (§1)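 Rat cerebral cortex membranes were used for displacement of the tritiated antagonist [3H]DPCPX. GTP shift is the apparent Ki with GTP divided by the apparent Ki without GTP. There were three or four independent experiments, each in duplicate.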

[3] = target: T2, Adenosine receptor A1 (Rattus norvegicus) (UniProt P25099); assay: GTP shift ratio of the apparent Ki values in the presence and absence of GTP.
T2 sequence (whole entry): T1 sequence (P25099 whole entry)
Outline: as §1, with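 “[3H]DPCPX. Assays were run with and without 1 mM GTP, and Ki values were derived from the displacement data.” for “[3H]DPCPX.”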

Adenosine receptor A1 [4] = target: T1, Adenosine receptor A1; assay: Affinity for adenosine A1 receptor was determined, in the presence of GTP in rat brain cortex; format: tissue-based
Outline: as §1, with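 “[3H]DPCPX. Assays were run with and without 1 mM GTP, and Ki values were derived from the displacement data.” for “[3H]DPCPX.”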

Adenosine receptor A2a = Adenosine receptor A2a (Rattus norvegicus, UniProt P30543); assay: Affinity for adenosine A2a receptor was determined on rat striatal membrane using [3H]-CGS- 21680 as radioligand; design: species or system Striatum
Chain of Adenosine receptor A2a (P30543 whole entry): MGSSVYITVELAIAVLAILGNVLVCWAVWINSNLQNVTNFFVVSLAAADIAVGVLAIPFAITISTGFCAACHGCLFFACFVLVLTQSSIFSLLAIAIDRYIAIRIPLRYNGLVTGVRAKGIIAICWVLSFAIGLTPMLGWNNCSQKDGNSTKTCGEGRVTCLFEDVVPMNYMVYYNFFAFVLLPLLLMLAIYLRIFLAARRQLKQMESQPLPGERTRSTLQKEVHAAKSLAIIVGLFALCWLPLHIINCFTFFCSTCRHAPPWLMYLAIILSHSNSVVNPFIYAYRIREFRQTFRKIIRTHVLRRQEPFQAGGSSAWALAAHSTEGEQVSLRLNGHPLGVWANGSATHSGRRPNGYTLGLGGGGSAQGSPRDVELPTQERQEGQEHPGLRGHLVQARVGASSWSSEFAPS
Outline: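 Rat striatal membranes were used for displacement of [3H]CGS 21680 as radioligand, and Ki values were derived from the displacement data. There were three or four independent experiments, each performed in duplicate.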

Chain of Adenosine receptor A2a (Rattus norvegicus) (P30543 whole entry): as above

percent radioligand bound [1] [%]	Ki (Adenosine receptor A1 [2]) [nM]	Ratio [3]	Ki (Adenosine receptor A1 [4]) [nM]	Ki (Adenosine receptor A2a) [nM]	Structure (SMILES)
50	850	0.95	770	–	O=C(Cc1ccccc1)N[C@H]1C(CO)OC(n2cnc3c(NC4CCCC4)ncnc32)C1O (stereo partly drawn)
–	7840	0.73	5740	4660	Nc1ncnc2c1ncn2C1OC(CO)[C@H](NC(=O)CCCCc2ccccc2)C1O (stereo partly drawn)
–	83	0.84	68	790	Cc1ccc(C(=O)N[C@H]2C(CO)OC(n3cnc4c(NC5CCCC5)ncnc43)C2O)cc1 (stereo partly drawn)
–	8470	1.4	11200	2410	[N-]=[N+]=N[C@@H]1[C@@H](O)[C@H](n2cnc3c(NC4CCCC4)ncnc32)O[C@@H]1CO
74	190	0.8	150	–	O=C(CCCC1CCCCC1)N[C@H]1C(CO)OC(n2cnc3c(NC4CCCC4)ncnc32)C1O (stereo partly drawn)
–	200	0.77	130	770	COc1ccc(C(=O)N[C@H]2C(CO)OC(n3cnc4c(NC5CCCC5)ncnc43)C2O)cc1 (stereo partly drawn)
–	–	2.1	–	–	Nc1ncnc2c1ncn2[C@@H]1O[C@H](CO)C[C@H]1O
–	–	4.3	–	–	OC[C@@H]1C[C@@H](O)[C@H](n2cnc3c(NC4CCCC4)ncnc32)O1
–	10900	1.1	11100	2470	Nc1ncnc2c1ncn2[C@@H]1OC(CO)[C@H](NC(=O)c2ccccc2)[C@H]1O (single isomer, unassigned)
–	–	0.8	–	2760	O=C(N[C@H]1C(CO)O[C@@H](n2cnc3c(NC4CCCC4)ncnc32)[C@@H]1O)c1ccccc1 (single isomer, unassigned)
–	3590	0.75	2680	1770	Nc1ncnc2c1ncn2[C@@H]1OC(CO)[C@H](NC(=O)CCCC2CCCCC2)[C@H]1O (single isomer, unassigned)
–	–	0.74	12600	11800	Nc1ncnc2c1ncn2[C@@H]1OC(CO)[C@H](NC(=O)CCOc2ccccc2)[C@H]1O (single isomer, unassigned)
–	370	0.99	350	7940	O=C(CCc1ccccc1)N[C@H]1C(CO)O[C@@H](n2cnc3c(NC4CCCC4)ncnc32)[C@@H]1O (single isomer, unassigned)
–	130	0.94	100	650	O=C(CCCc1ccccc1)N[C@H]1C(CO)O[C@@H](n2cnc3c(NC4CCCC4)ncnc32)[C@@H]1O (single isomer, unassigned)
–	110	0.87	81	580	O=C(N[C@H]1C(CO)O[C@@H](n2cnc3c(NC4CCCC4)ncnc32)[C@@H]1O)c1ccc(Cl)cc1 (single isomer, unassigned)
–	–	0.73	–	2020	O=C(N[C@H]1C(CO)O[C@@H](n2cnc3c(NC4CCCC4)ncnc32)[C@@H]1O)c1ccc(Cl)c(Cl)c1 (single isomer, unassigned)
–	820	0.91	740	6850	O=C(N[C@H]1C(CO)O[C@@H](n2cnc3c(NC4CCCC4)ncnc32)[C@@H]1O)c1ccc([N+](=O)[O-])cc1 (single isomer, unassigned)
–	240	0.83	200	4230	O=C(CCCCc1ccccc1)N[C@H]1C(CO)O[C@@H](n2cnc3c(NC4CCCC4)ncnc32)[C@@H]1O (single isomer, unassigned)
–	–	0.73	–	3680	Cc1ccc(C(=O)N[C@H]2C(CO)O[C@@H](n3cnc4c(NC5CCCC5)ncnc43)[C@@H]2O)cc1C (single isomer, unassigned)

From ChEMBL document CHEMBL1130233, “N6-cyclopentyl-3'-substituted-xylofuranosyladenosines: a new class of non-xanthine adenosine A1 receptor antagonists” (J Med Chem, 1997)
